We go through 6 compounds from ChEMBL document CHEMBL1124568, “2,4-Diamino-5-benzylpyrimidines as antibacterial agents. 13. Some alkenyl derivatives with high in vitro activity against anaerobic organisms” (J Med Chem, 1989).

In brackets after ≈: the same amount, converted by molar mass. A value given as a limit tells only on which side of the number the result lay.

Test [1] deals with Staphylococcus aureus. Kind of test: Ratio of antibacterial (Staphylococcus aureus CN491) activities of compound and trimethoprim. In kind it is functional. The procedure, abridged:
(§1)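 Each MIC is divided by the MIC of trimethoprim run alongside. Serial dilutions were normally 0.1, 0.3, 1, 3, 10, etc., and occasionally 1, 5 and 10. For E. coli the value is the average over six strains.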

For test [2], the system named is Escherichia coli. Briefly: Ratio of antibacterial (Escherichia coli CN314) activities of compound and trimethoprim. Type of test: functional.
In test [3] the test system is Streptococcus pyogenes. Kind of test: Ratio of antibacterial (Streptococcus pyogenes CN10) activities of compound and trimethoprim.
In another test the test system is Salmonella. Briefly: Ratio of antibacterial (Salmonella typhi CN512) activities of compound and trimethoprim. In kind it is functional, salmonella typhosa.
Test [4] relates to Klebsiella aerogenes. Kind of test: Ratio of antibacterial (Enterobacter aerogenes, 2201/86) activities of compound and trimethoprim. Type of test: functional. The procedure, abridged: as §1
Test [5] addresses T1, Dihydrofolate reductase (Escherichia coli, UniProt P0ABQ4).
T1 sequence (P0ABQ4 whole entry): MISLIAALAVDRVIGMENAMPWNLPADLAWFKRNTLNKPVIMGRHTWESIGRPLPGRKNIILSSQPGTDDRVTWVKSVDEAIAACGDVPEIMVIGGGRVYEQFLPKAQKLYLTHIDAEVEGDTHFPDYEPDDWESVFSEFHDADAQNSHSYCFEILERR
Kind of test: In vitro inhibition of dihydrofolate reductase of Escherichia coli. The settings on record: read-out: I50. In outline:
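The E. coli DHFR assay contained 1 nM enzyme, with the lower limit for I50 arbitrarily set at 2 nM. I50 was estimated from plots of % inhibition of steady-state velocity vs log inhibitor concentration.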

In test [6] the test system is Klebsiella pneumoniae. Kind of test: Ratio of antibacterial (Klebsiella pneumoniae CN3632) activities of compound and trimethoprim. In kind it is functional. In outline: as §1
In another test the test system is Shigella dysenteriae. Kind of test: Ratio of antibacterial (Shigella dysentariae CN513) activities of compound and trimethoprim. Type of test: functional.
Test [7] relates to Proteus vulgaris. Briefly: Ratio of antibacterial (Proteus vulgaris CN329) activities of compound and trimethoprim. In kind it is functional. In outline:
as §1

Test [8] deals with T2, Dihydrofolate reductase (Rattus norvegicus, UniProt Q920D2).
T2 sequence (Q920D2 whole entry): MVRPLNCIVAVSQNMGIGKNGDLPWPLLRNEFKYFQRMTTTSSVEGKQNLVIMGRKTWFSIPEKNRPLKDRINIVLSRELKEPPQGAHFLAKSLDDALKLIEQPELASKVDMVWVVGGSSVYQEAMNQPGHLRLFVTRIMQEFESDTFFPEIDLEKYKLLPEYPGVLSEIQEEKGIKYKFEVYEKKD
Briefly: In vitro inhibition of rat liver dihydrofolate reductase. Particulars: read-out: I50.

Another test concerns Fusobacterium nucleatum. Briefly: Ratio of antibacterial (Fusobacterium nucleatum) activities compared to that of trimethoprim and metronidazole. Type of test: functional.
Test [9] deals with Klebsiella aerogenes. Kind of test: Antibacterial (Enterobacter aerogenes 2201/86) activity compared to trimethoprim. In kind it is functional. In outline: as §1
Test [10] deals with Bacteroides thetaiotaomicron. Briefly: Ratio of antibacterial (Bacteroides thetaiotaomicron) activities compared to that of trimethoprim and metronidazole. In kind it is functional.
For test [11], the system named is Streptococcus pyogenes. Briefly: Antibacterial ([…] CN10) activity compared to trimethoprim. In kind it is functional. In outline:
as §1

The test system of a further test is Serratia marcescens. Kind of test: Antibacterial (Serratia marcescens CN2398) activity compared to trimethoprim. In kind it is functional. In outline: as §1
For another test, the system named is Shigella flexneri. Kind of test: Antibacterial (Shigella flexneri CN6007) activity compared to trimethoprim. In kind it is functional. The procedure, abridged:
as §1

Test [12] relates to Proteus vulgaris. Briefly: Antibacterial (Proteus vulgaris CN329) activity compared to trimethoprim. In kind it is functional. The procedure, abridged:
as §1

The next test relates to Pasteurella multocida. Kind of test: Antibacterial (Pasteurella multocides ATCC 6587) activity compared to trimethoprim. Type of test: functional. The procedure, abridged:
as §1

The subject of a further test is Phocaeicola vulgatus. Briefly: Ratio of antibacterial (Bacteroides vulgatus) activities compared to that of trimethoprim and metronidazole. In kind it is functional.
For test [13], the system named is Mycolicibacterium smegmatis. Kind of test: Antibacterial (Mycobacterium smegmatis S3254) activity compared to trimethoprim. Type of test: functional. In outline: as §1
The next test concerns Clostridium perfringens. Briefly: Ratio of antibacterial (Clostridium perfringens) activities compared to that of trimethoprim and metronidazole. Type of test: functional.
For test [14], the system named is Escherichia coli. Kind of test: Antibacterial (Escherichia coli) activity compared to trimethoprim. In kind it is functional. The procedure, abridged:
as §1

Test [15] has as its system Klebsiella pneumoniae. Briefly: Antibacterial (Klebsiella pneumoniae CN3632) activity compared to trimethoprim. Type of test: functional. In outline:
as §1

Another test has as its system Clostridioides difficile. Briefly: Ratio of antibacterial (Clostridium difficile) activities compared to that of trimethoprim and metronidazole. In kind it is functional.
Test [16] is described as follows: Antibacterial (Salmonella typhi CN512) activity compared to trimethoprim. In kind it is functional, salmonella typhosa.
The test system of test [17] is Staphylococcus aureus. Kind of test: Antibacterial (Staphylococcus aureus CN491) activity compared to trimethoprim. Type of test: functional. The procedure, abridged: as §1

Regarding `Cc1cc(Cc2cnc(N)nc2N)cc2c1OC(C)(C)C2`, the MIC came out at 3 µg/mL in the test with Staphylococcus aureus [1]; 10 µg/mL in the test on Escherichia coli [2]; 3 µg/mL with Streptococcus pyogenes [3]; 10 µg/mL in the test on Salmonella; 30 µg/mL in the test on Klebsiella aerogenes [4]; 10 µg/mL in the test with Klebsiella pneumoniae [6]. The MIC with Shigella dysenteriae and in the test with Proteus vulgaris [7] was 10 µg/mL in each case. Further, the results for the IC50 on Dihydrofolate reductase [5] and at Dihydrofolate reductase [8] were 0.055 µM and 37 µM, respectively.
As to `C/C=C/c1cc(Cc2cnc(N)nc2N)cc(/C=C/C)c1OC`, the MIC with Fusobacterium nucleatum was 1.6 µg/mL; in the test on Klebsiella aerogenes [9], 100 µg/mL (≈ 322 µM); in [10], 0.4 µg/mL; in the test on Streptococcus pyogenes [11], 0.1 µg/mL (≈ 0.322 µM); in the test with Serratia marcescens, over 5 µg/mL; in the test with Shigella flexneri it was 100 µg/mL (≈ 322 µM). Further, the minimal inhibitory concentration (MIC) was over 50 µg/mL in the test with Proteus vulgaris [12]; 100 µg/mL (≈ 322 µM) with Pasteurella multocida; 0.8 µg/mL in the test on Phocaeicola vulgatus; 2 µg/mL (≈ 6.44 µM) in test [13]; 25 µg/mL in the test on Clostridium perfringens; 72 µg/mL (≈ 232 µM) in the test on Escherichia coli [14]. The MIC against Klebsiella pneumoniae [15] turned out to be 100 µg/mL (≈ 322 µM); in the test on Clostridioides difficile it was 25 µg/mL; in test [16] it was 100 µg/mL (≈ 322 µM); against Staphylococcus aureus [17], 1 µg/mL (≈ 3.22 µM). Moreover, the IC50 on Dihydrofolate reductase [8] worked out at 27 µM.
For the compound `CCCOc1cc(Cc2cnc(N)nc2N)cc(OC)c1OC`, the MIC was found to be 3 µg/mL (≈ 9.42 µM) against Klebsiella aerogenes [9]; 0.3 µg/mL (≈ 0.942 µM) against Streptococcus pyogenes [11]; 3 µg/mL (≈ 9.42 µM) in the test on Serratia marcescens; 10 µg/mL (≈ 31.4 µM) against Shigella flexneri; 3 µg/mL (≈ 9.42 µM) in the test with Proteus vulgaris [12]; 3 µg/mL (≈ 9.42 µM) in the test with Pasteurella multocida. For the same compound, the MIC in test [13] worked out at 3 µg/mL (≈ 9.42 µM); against Escherichia coli [14] it was 6 µg/mL (≈ 18.8 µM); against Klebsiella pneumoniae [15], 10 µg/mL (≈ 31.4 µM); in test [16], 10 µg/mL (≈ 31.4 µM); in the test with Staphylococcus aureus [17], 0.3 µg/mL (≈ 0.942 µM). Moreover, the IC50 at Dihydrofolate reductase [8] worked out at 94.5 µM.
With `C=CCc1cc(Cc2cnc(N)nc2N)ccc1O`, the MIC in the test with Fusobacterium nucleatum was 0.8 µg/mL; against Klebsiella aerogenes [9] it was 10 µg/mL (≈ 39 µM); in the test on Streptococcus pyogenes [11], 2 µg/mL (≈ 7.8 µM); in the test with Serratia marcescens it was 20 µg/mL (≈ 78 µM); with Shigella flexneri, 10 µg/mL (≈ 39 µM); in the test on Proteus vulgaris [12] it was 50 µg/mL (≈ 195 µM). Further, the MIC was 10 µg/mL (≈ 39 µM) against Pasteurella multocida; 5 µg/mL (≈ 19.5 µM) in [13]; over 25 µg/mL in the test on Clostridium perfringens; 16 µg/mL (≈ 62.4 µM) against Escherichia coli [14]; 20 µg/mL (≈ 78 µM) against Klebsiella pneumoniae [15]; 25 µg/mL in the test on Clostridioides difficile. The MIC in test [16] stood at 100 µg/mL (≈ 390 µM); in the test with Staphylococcus aureus [17], 10 µg/mL (≈ 39 µM). Besides, the IC50 at Dihydrofolate reductase [8] is 94.5 µM.
As to `C=CCc1cc(Cc2cnc(N)nc2N)cc(CCC)c1O`, the MIC in the test on Fusobacterium nucleatum came out at 0.4 µg/mL; against Klebsiella aerogenes [9], 30 µg/mL (≈ 101 µM); in test [10], 0.8 µg/mL; in the test with Streptococcus pyogenes [11], 1 µg/mL (≈ 3.35 µM); against Serratia marcescens, 3 µg/mL (≈ 10.1 µM); in the test with Shigella flexneri, 30 µg/mL (≈ 101 µM). Further, the MIC in the test on Proteus vulgaris [12] is 30 µg/mL (≈ 101 µM); in the test on Pasteurella multocida, 30 µg/mL (≈ 101 µM); in the test on Phocaeicola vulgatus it was 0.8 µg/mL; in test [13], 10 µg/mL (≈ 33.5 µM); in the test with Clostridium perfringens, over 25 µg/mL; against Escherichia coli [14] it was 5 µg/mL (≈ 16.8 µM). Moreover, the MIC against Klebsiella pneumoniae [15] was 30 µg/mL (≈ 101 µM); in the test with Clostridioides difficile it was over 25 µg/mL; in [16], 100 µg/mL (≈ 335 µM); against Staphylococcus aureus [17] it was 3 µg/mL (≈ 10.1 µM). In addition, on Dihydrofolate reductase [8], the IC50 is 2 µM.
Turning to `C=CCOc1ccc(Cc2cnc(N)nc2N)cc1`, the MIC against Klebsiella aerogenes [9] is 10 µg/mL (≈ 39 µM); in the test with Streptococcus pyogenes [11], 10 µg/mL (≈ 39 µM); with Serratia marcescens, over 20 µg/mL; in the test with Shigella flexneri, 100 µg/mL (≈ 390 µM); with Proteus vulgaris [12], over 100 µg/mL; against Pasteurella multocida, 100 µg/mL (≈ 390 µM). Also, the MIC is 50 µg/mL (≈ 195 µM) in test [13]; 72 µg/mL (≈ 281 µM) with Escherichia coli [14]; 100 µg/mL (≈ 390 µM) with Klebsiella pneumoniae [15]; 100 µg/mL (≈ 390 µM) in test [16]; 100 µg/mL (≈ 390 µM) with Staphylococcus aureus [17]. Besides, the IC50 at Dihydrofolate reductase [8] was found to be 320 µM.

As usually defined, the MIC is the lowest concentration found to suppress growth.
